# Key:
# [1] = system: MDA-MB-231 triple negative human breast adenocarcinoma cells; experiment: 2D dose–response assay; assay type: cell-based; conditions: 24 h treatment, n = 3/dose
# Method in brief: (§1)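 Cells were trypsinized, seeded at 250,000 cells/mL in 96-well plates and cultured 24 h before dosing. Test compound was dissolved in 100% DMSO and serially diluted 1:2 in media to 5000–40 μg/mL dosing solutions, which were diluted 10-fold in the well (final DMSO ≤1%), in triplicate. Plates were incubated 24 h at 37 °C, 5% CO2, then viability was read by CCK-8. Controls: cell-free media and untreated cells. Absolute IC50 was calculated.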
# [2] = Critical micelle concentration; assay type: physicochemical; conditions: 0.1 M NaHCO3, pH 8.7, 22 °C
# Method in brief: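 Surface tension across a concentration series was measured by Wilhelmy platinum-plate tensiometry on freshly prepared samples, in triplicate. Separate linear regressions were fitted to the declining and flat regions of the surface tension–concentration curve; their intersection gave the CMC.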
# [3] = system: AU565 human breast adenocarcinoma cells; experiment: 2D dose–response assay; assay type: cell-based; conditions: 24 h treatment, n = 3/dose
# Method in brief: as §1
# [4] = system: BT-474 human breast ductal carcinoma cells; experiment: 2D dose–response assay; assay type: cell-based; conditions: 24 h treatment, n = 3/dose
# Method in brief: as §1
# MDA-MB-231 3D spheroids = experiment: 3D dose–response assay, liquid-overlay spheroids; assay type: cell-based, human; conditions: 24 h treatment, n = 3/dose
# Method in brief: (§2)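 Spheroids formed by liquid overlay: 250,000 cells/mL in round-bottom nonadherent wells with 2.5% v/v Matrigel, centrifuged 10 min at 1000 rpm, then matured 4 days. Test compound DMSO stocks were serially diluted 1:2 to 10,000–80 μg/mL and diluted 10-fold in wells (final DMSO ≤1% v/v), in triplicate. Incubation 24 h at 37 °C, 5% CO2; viability by CellTiter 3D luminescence. Absolute IC50 by nonlinear regression.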
# BT-474 cells = experiment: CellTox Green cytotoxicity assay: cell lysis; assay type: cell-based, human; conditions: dosed at IC50; 1, 6, 12, 24 h post exposure
# osteoblasts = conditions: 5 μM; cited from earlier work
# MDA-MB-231 cells = experiment: CellTox Green cytotoxicity assay: cell lysis; assay type: cell-based, human; conditions: dosed at IC50; 1, 6, 12, 24 h post exposure
# erythrocytes = conditions: therapeutic dose used for viral inactivation; cited from earlier work
# [5] = system: nontumorigenic keratinocytes; conditions: 30 μM; cited from earlier work
# CCD1065SK HDF = experiment: 2D dose–response assay; assay type: cell-based, human; conditions: 24 h treatment, nontumorigenic fibroblasts
# Method in brief: as §1
# sheep erythrocytes = experiment: Hemolytic activity; assay type: cell-based; conditions: sheep RBC 2% v/v, 37 °C, 1 h
# Method in brief: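 Fresh sheep RBCs were washed in PBS pH 7.4 until the supernatant was clear, with 1000 rpm, 8 min spins. RBCs were exposed to test compound at 2000–5 μg/mL in PBS containing 5% DMSO, then centrifuged 1000 rpm, 8 min at RT. Supernatant absorbance was read at 540 nm, with 630 nm background. Controls: PBS/5% DMSO (negative) and 1% v/v Triton X-100 (positive).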
# BT-474 3D spheroids = experiment: 3D dose–response assay, liquid-overlay spheroids; assay type: cell-based, human; conditions: 24 h treatment, n = 3/dose
# Method in brief: as §2
# [6] = system: MCF-7 human breast epithelial adenocarcinoma cells; experiment: 2D dose–response assay; assay type: cell-based; conditions: 24 h treatment, n = 3/dose
# Method in brief: as §1
# HeLa cells = conditions: cited from earlier work
Substance,IC50 2D monolayer MDA-MB-231 [1],CMC [2],IC50 2D monolayer AU565 [3],IC50 2D monolayer BT-474 [4],IC50 3D spheroids MDA-MB-231 (MDA-MB-231 3D spheroids),"extent of cell lysis, BT-474 (BT-474 cells)","cell viability, osteoblasts (osteoblasts)","extent of cell lysis, MDA-MB-231 (MDA-MB-231 cells)",concentration at which rapid lysis of erythrocytes occurred (erythrocytes),"cell viability, nontumorigenic keratinocytes [5]",IC50 2D monolayer CCD1065SK HDF (CCD1065SK HDF),IC50 erythrocytes (50% of RBCs lysed) (sheep erythrocytes),IC50 3D spheroids BT-474 (BT-474 3D spheroids),IC50 2D monolayer MCF-7 [6],IC50 toward HeLa cells (HeLa cells)
"Surfactin [Compound 1, reference compound]",84 µg/mL,9.5 µg/mL,110 µg/mL,21 µg/mL,140 µg/mL,cell lysis of both BT-474 and MDA-MB-231 cells was observed,100%,cell lysis of both BT-474 and MDA-MB-231 cells was observed,40 µM,100%,180 µg/mL,38 µg/mL,330 µg/mL,24 µg/mL,–
C15-surfactin,–,–,–,–,–,–,–,–,–,–,–,–,–,–,25.2 µg/mL
C15-surfactin-O-methyl ester,–,–,–,–,–,–,–,–,–,–,–,–,–,–,47.7 µg/mL

# From publication PMC10134466 (ACS Omega, 2023)
